Source: ChEMBL document CHEMBL4130635, “2,4-Diaminoquinazolines as Dual Toll-like Receptor (TLR) 7/8 Modulators for the Treatment of Hepatitis B Virus” (J Med Chem, 2018)
Activity calls are given as the source filed them. No cut-off for these calls is given here.

Key:
Cynomolgus monkey [1] = assay: Activation of monocytes in cynomolgus monkey plasma assessed as upregulation of MCP1 levels at 3 mg/kg, po after 24 hrs by Luminex assay (reference value: 385 pg/ml); format: functional, Macaca fascicularis
[2] = Drug uptake in C57BL/6J mouse liver at 30 mg/kg, po by LC-MS analysis; format: ADME, organism-based; conditions: in vivo
Summary of the method: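 Healthy C57BL/6 mice, groups of 15, given a single oral dose (0.3, 1, 3, 10 or 30 mg/kg) in 20% HP-β-CD. Blood drawn at 0.5 h. Three mice per group sacrificed at 0.5, 1, 2, 4 or 7 h, and compound in plasma and liver measured by LC−MS. Values rounded to whole numbers.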

Liver [3] = assay: Proinflammatory activity in C57BL/6J mouse liver assessed as IL-6 levels at 10 mg/kg, po by multiplex assay (reference value: 10 pg/g); format: functional
Plasma [4] = assay: Proinflammatory activity in C57BL/6J mouse plasma assessed as IL-1beta levels at 10 mg/kg, po by multiplex assay (reference value: 60 pg/ml); format: functional
Plasma [5] = assay: Proinflammatory activity in C57BL/6J mouse plasma assessed as CXCL-1 levels at 10 mg/kg, po by multiplex assay (reference value: 230 pg/ml); format: functional
Cynomolgus monkey [6] = assay: Induction of G-CSF in cynomolgus monkey plasma at 30 mg/kg, po after 24 hrs by Luminex assay (reference value: 85 pg/ml); format: functional, Macaca fascicularis
Summary of the method: (§1)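 Healthy cynomolgus monkeys given single oral doses of 1, 3, 9 and 30 mg/kg, with a 2-week wash-out planned between doses. Systemic cytokine levels in plasma were sampled at 0.5, 1, 2, 4, 9 and 24 h postdose.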

[7] = Cmax in Sprague-Dawley rat plasma at 10 mg/kg, po; format: ADME, organism-based; parameters: dose 10 mg/kg, route oral
Summary of the method: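 Male Sprague-Dawley rats given 10 mg/kg po as a solution. Compound measured in portal vein, systemic plasma and liver. Cmax taken from concentration–time profiles.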

Liver [8] = assay: Proinflammatory activity in C57BL/6J mouse liver assessed as CXCL-1 levels at 0.3 mg/kg, po by multiplex assay (reference value: 25 pg/g); format: functional
Liver [9] = assay: Proinflammatory activity in C57BL/6J mouse liver assessed as IL-6 levels at 30 mg/kg, po by multiplex assay (reference value: 10 pg/g); format: functional
Plasma [10] = assay: Induction of IFNalpha levels in C57BL/6J mouse plasma at 30 mg/kg, po by ELISA; format: functional
[11] = AUC (0 to last) in C57BL/6J mouse plasma at 10 mg/kg, po by LC-MS analysis; format: ADME, organism-based; parameters: dose 10 mg/kg, route oral, time 0 - last
Summary of the method: (§2)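 Healthy C57BL/6 mice were dosed once by mouth at 0.3, 1, 3, 10 or 30 mg/kg in 20% HP-β-CD, in groups of 15 per dose. Three mice per group were sacrificed at 0.5, 1, 2, 4 or 7 h, and plasma and liver compound levels were measured by LC–MS. Values were rounded to whole numbers.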

Cynomolgus monkey [12] = assay: Induction of ISG response in cynomolgus monkey plasma assessed as upregulation of Oas1b mRNA expression at 1 mg/kg, po after 24 hrs by Fluidigm RT-qPCR analysis (reference value: 1); format: functional, Macaca fascicularis
Summary of the method: (§3)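 Cynomolgus monkeys, single oral doses of 1, 3, 9 and 30 mg/kg with a planned 2-week wash-out between doses. Systemic ISG (ISG15, Mx1, OAS1) mRNA was measured by Fluidigm RT-qPCR at 1, 2, 4, 8 and 24 h postdose.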

Cynomolgus monkey [13] = assay: Activation of monocytes in cynomolgus monkey plasma assessed as upregulation of MIP1 levels at 3 mg/kg, po after 24 hrs by Luminex assay (reference value: 37 pg/ml); format: functional, Macaca fascicularis
[14] = Selectivity index, ratio of compound concentration causing induction of AST level in primary human hepatocytes infected with HBV genotype C for 12 days followed by exposure to conditioned supernatant from at 5 uM compound treated PBMCs measured after 42 days to Agonist activity at human TLR7 expressed in HEK293 cells
Cynomolgus monkey [15] = assay: Plasma concentration in cynomolgus monkey at 9 mg/kg, po by LC-MS analysis; format: ADME, organism-based, Macaca fascicularis; conditions: in vivo
[16] = AUC (0 to last) in C57BL/6J mouse liver at 1 mg/kg, po by LC-MS analysis; format: ADME, organism-based; conditions: in vivo; summary of the method: as §2
[17] = biological target: TLR7 and TLR8 (Homo sapiens) (UniProt Q9NYK1+Q9NR97); assay: Agonist activity at TLR7/8 in human PBMCs co-cultured with primary human hepatocytes infected with HBV genotype C for 12 days assessed as increase in IFNgamma levels up to 5 uM measured after 42 days
[18] = Intrinsic clearance in dog liver microsomes assessed per mg protein at 1 uM up to 60 mins; format: ADME, Canis lupus familiaris, microsome; conditions: read-out: CLH
Cynomolgus monkey [19] = assay: Induction of ISG response in cynomolgus monkey plasma assessed as upregulation of Oas1b mRNA expression at 3 mg/kg, po after 24 hrs by Fluidigm RT-qPCR analysis (reference value: 1); format: functional, Macaca fascicularis; summary of the method: as §3
Plasma [20] = assay: Effect on cytokine profile in C57BL/6J mouse plasma assessed as IFNgamma levels at 1 mg/kg, po by multiplex assay; format: functional, organism-based
Summary of the method: (§4)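 Single oral gavage in 20% HP-β-CD to healthy C57BL/6 mice, groups of 15 at 0.3, 1, 3, 10 or 30 mg/kg. Three mice per group sacrificed at 0.5, 1, 2, 4 or 7 h. Plasma and liver cytokines by multiplex, maximum level reported, rounded to nearest multiple of 5.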

Plasma [21] = assay: Proinflammatory activity in C57BL/6J mouse plasma assessed as IL-6 levels at 0.3 mg/kg, po by multiplex assay (reference value: 505 pg/ml); format: functional
Liver [22] = assay: Induction of IFNalpha levels in C57BL/6J mouse liver at 30 mg/kg, po by ELISA (reference value: 30 pg/g); format: functional
Cynomolgus monkey [23] = assay: Activation of monocytes in cynomolgus monkey plasma assessed as upregulation of MIP1 levels at 9 mg/kg, po after 24 hrs by Luminex assay (reference value: 37 pg/ml); format: functional, Macaca fascicularis
[24] = Inhibition of CYP450 (unknown origin); format: ADME; conditions: human
Plasma [25] = assay: Upregulation of IP-10 mRNA expression levels in C57BL/6J mouse plasma at 10 mg/kg, po by RT-qPCR analysis (reference value: 1); format: functional
Liver [26] = assay: Proinflammatory activity in C57BL/6J mouse liver assessed as CXCL-1 levels at 30 mg/kg, po by multiplex assay (reference value: 25 pg/g); format: functional
Liver [27] = assay: Effect on cytokine profile in C57BL/6J mouse liver assessed as IFNgamma levels at 1 mg/kg, po by multiplex assay; format: functional, organism-based; summary of the method: as §4
Cynomolgus monkey [28] = assay: Induction of IFNalpha levels in cynomolgus monkey plasma at 30 mg/kg, po after 24 hrs by ELISA; format: functional, Macaca fascicularis; summary of the method: as §1
Cynomolgus monkey [29] = assay: Toxicity in cynomolgus monkey assessed as change in body weight up to 30 mg/kg, po; format: organism-based, Macaca fascicularis; conditions: in vivo
Plasma [30] = assay: Upregulation of IP-10 mRNA expression levels in C57BL/6J mouse plasma at 1 mg/kg, po by RT-qPCR analysis (reference value: 1); format: functional
Cynomolgus monkey [31] = assay: Induction of ISG response in cynomolgus monkey plasma assessed as upregulation of Oas1b mRNA expression at 9 mg/kg, po after 24 hrs by Fluidigm RT-qPCR analysis (reference value: 1); format: functional, Macaca fascicularis; summary of the method: as §3

Compound CCC[C@@H](CCO)Nc1nc(N)nc2c(F)cccc12 has an Activity (Cynomolgus monkey [1]) of 7720 pg/mL, a Drug uptake [2] of 462 ng/g and an Activity (Liver [3]) of 3450 pg/g. For the same compound, the Activity (Plasma [4]) was 55 pg/mL, the Activity (Plasma [5]) was over 10000 pg/mL and the Activity (Cynomolgus monkey [6]) was 1135 pg/mL. The Cmax [7] was 16 ng/mL, the Activity (Liver [8]) was 7790 pg/g and the Activity (Liver [9]) was 7555 pg/g. For the same compound, the Activity (Plasma [10]) was 1930 pg/mL, the AUC(0-t) [11] was 141 ng·h/mL and the “fold change (FC)” value (Cynomolgus monkey [12]) was 180. It also gave an Activity (Cynomolgus monkey [13]) of 85 pg/mL, a Ratio [14] of 25 and a Cp (Cynomolgus monkey [15]) of 200 ng/mL. The AUClast [16] was 148 ng·h/g, the Activity [17] was “Active” and the microsomal CLint at 1 µM [18] was 21 µL/min/mg. For the same compound, the “fold change (FC)” value (Cynomolgus monkey [19]) was 265, the Activity (Plasma [20]) was “Below limit of detection” and the Activity (Plasma [21]) was 480 pg/mL. For the same compound, the Activity (Liver [22]) was 955 pg/g, the Activity (Cynomolgus monkey [23]) was 310 pg/mL and the “inhibition (INH)” value [24] was “Not Active”. The “fold change (FC)” value (Plasma [25]) was 2875, the Activity (Liver [26]) was over 83333 pg/g and the Activity (Liver [27]) was “Below limit of detection”. For the same compound, the Activity (Cynomolgus monkey [28]) was over 51200 pg/mL, the Activity (Cynomolgus monkey [29]) was “Non-Toxic” and the “fold change (FC)” value (Plasma [30]) was 845. The “fold change (FC)” value (Cynomolgus monkey [31]) was 260.
